According to ChEMBL document CHEMBL4616673 (J Med Chem, 2020):
pIC50: −log10 of the molar value. Values after ≈ are worked out from the molar mass of the structure shown. Active and inactive are the calls of the source. No cut-off for these calls is given here.

Legend:
Raji [1] = assay: Antiproliferative activity against human Raji cells assessed as reduction in cell viability measured after 48 hrs by MTT assay; assay type: functional, cell-based
[2] = biological target: Dihydroorotate dehydrogenase (quinone), mitochondrial (Homo sapiens, UniProt Q02127); assay: Inhibition of human DHODH using dihydroorotate as substrate and CoQ10 as co-substrate preincubated for 30 mins followed by substrate addition by DCIP coupled microplate reader assay
[3] = Solubility of the compound in PBS; assay type: physicochemical
Raji [4] = assay: Induction of apoptosis in human Raji cells assessed as necrotic cells at 1 uM measured after 48 hrs by Annexin V-FITC staining based flow cytometry (reference value: 0.12 to 0.15 %); assay type: functional
Raji [5] = assay: Induction of apoptosis in human Raji cells assessed as necrotic cells at 0.25 uM measured after 48 hrs by Annexin V-FITC staining based flow cytometry (reference value: 0.12 to 0.15 %); assay type: functional
Raji [6] = assay: Induction of apoptosis in human Raji cells assessed as early apoptotic cells at 0.25 uM measured after 48 hrs by Annexin V-FITC staining based flow cytometry (reference value: 2.12 to 2.15 %); assay type: functional
K562 = assay: Antiproliferative activity against human K562 cells assessed as reduction in cell viability measured after 48 hrs by MTT assay; assay type: functional, cell-based
NAMALVA = assay: Antiproliferative activity against human NAMALWA cells assessed as reduction in cell viability measured after 48 hrs by MTT assay; assay type: functional, cell-based
HeLa = assay: Antiproliferative activity against human HeLa cells assessed as reduction in cell viability measured after 48 hrs by MTT assay; assay type: functional, cell-based
Raji [7] = assay: Induction of apoptosis in human Raji cells assessed as early apoptotic cells at 1 uM measured after 48 hrs by Annexin V-FITC staining based flow cytometry (reference value: 2.12 to 2.15 %); assay type: functional
Raji [8] = assay: Induction of apoptosis in human Raji cells assessed as live cells at 0.5 uM measured after 48 hrs by Annexin V-FITC staining based flow cytometry (reference value: 96.46 to 96.71 %); assay type: functional
Raji [9] = assay: Antiproliferative activity against human Raji cells assessed as inhibition of cell proliferation at 0.156 to 1.250 uM measured after 48 hrs in presence of uridine by MTT assay; assay type: functional, cell-based
In short: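 Raji cells (ATCC; 10% FBS medium, 37 °C, 5% CO2) seeded at 2-10 × 10^3 cells/well, grown 24 h, then exposed to compound with or without uridine (500 μM) for 48 h. MTT added for 2-4 h; formazan dissolved in 20% acidified SDS overnight; absorbance read at 570 nm. Mean ± SD.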

HCT-116 = assay: Antiproliferative activity against human HCT116 cells assessed as reduction in cell viability measured after 48 hrs by MTT assay; assay type: functional, cell-based
Raji [10] = assay: Induction of apoptosis in human Raji cells assessed as early apoptotic cells at 0.5 uM measured after 48 hrs by Annexin V-FITC staining based flow cytometry (reference value: 2.12 to 2.15 %); assay type: functional
Raji [11] = assay: Induction of ROS generation in human Raji cells assessed as increase in ROS level measured after 24 hrs by DHE dye based fluorescence microplate reader assay; assay type: functional, cell-based
In short: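 Raji cells treated 24 h, harvested, stained with 10 μM DHE in pre-warmed PBS for 15 min in the dark. Fluorescence read on a plate reader at ex 510/em 600 nm. Mean ± SD.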

Raji [12] = assay: Cell cycle arrest in human Raji cells assessed as accumulation at S phase at 0.5 uM measured after 24 hrs by propidium iodide/RNase staining based flow cytometry (reference value: 52%); assay type: functional
Raji [13] = assay: Induction of apoptosis in human Raji cells assessed as live cells at 1 uM measured after 48 hrs by Annexin V-FITC staining based flow cytometry (reference value: 96.46 to 96.71 %); assay type: functional
MCF7 = assay: Antiproliferative activity against human MCF7 cells assessed as reduction in cell viability measured after 48 hrs by MTT assay; assay type: functional, cell-based
A-375 = assay: Antiproliferative activity against human A375 cells assessed as reduction in cell viability measured after 48 hrs by MTT assay; assay type: functional, cell-based
Raji [14] = assay: Induction of mitochondrial membrane potential loss in human Raji cells measured after 48 hrs by TMRM staining based fluorescence assay; assay type: functional, cell-based
In short: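 Raji cells treated 48 h (CCCP as positive control), washed in PBS. Incubated with TMRM at 100 nM final for 15 min at 37 °C, fluorescence read at ex 510/em 580 nm. Mean ± SD.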

Raji [15] = assay: Induction of apoptosis in human Raji cells assessed as necrotic cells at 0.5 uM measured after 48 hrs by Annexin V-FITC staining based flow cytometry (reference value: 0.12 to 0.15 %); assay type: functional
Raji [16] = assay: Induction of apoptosis in human Raji cells assessed as live cells at 0.25 uM measured after 48 hrs by Annexin V-FITC staining based flow cytometry (reference value: 96.46 to 96.71 %); assay type: functional
A549 = assay: Antiproliferative activity against human A549 cells assessed as reduction in cell viability measured after 48 hrs by MTT assay; assay type: functional, cell-based
[17] = Toxicity in NOD-SCID nude mouse xenografted with human Raji cells assessed as induction of liver damage at 10 mg/kg/day, po administered 6 days a week for 3 weeks and measured post last dose by H and E staining based light microscopic analysis; details: in vivo
[18] = Toxicity in NOD-SCID nude mouse xenografted with human Raji cells assessed as body weight loss at 30 mg/kg/day, po administered 6 days a week for 3 weeks and measured every 3 days during compound dosing; assay type: organism-based; details: in vivo, 10 mg/kg, in the assay text read “10 mg/kg/day” for “30 mg/kg/day”
[19] = Stability of the compound in pH 9 buffer assessed as decrease in compound concentration at 0.01 mg/ml measured up to 24 hrs by LC-MS analysis; assay type: physicochemical; details: read-out: Drug degradation
In short: (§1)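 Compound at 0.01 mg/mL final in buffer containing 10% acetonitrile at pH 1.0, 4.5, 6.6, 7.4 or 9.0. Held at 37 °C, sampled at 0, 2, 4, 6, 8, 10, 12 and 24 h. Remaining compound by LC-MS.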

[20] = Stability of the compound in pH 1 to 7.4 buffer assessed as decrease in compound concentration at 0.01 mg/ml measured up to 24 hrs by LC-MS analysis; assay type: physicochemical; details: read-out: Drug degradation; in short: as §1
Raji [21] = assay: Antitumor activity against human Raji cells xenografted in NOD-SCID nude mouse assessed as tumor growth inhibition at 10 mg/kg/day, po administered 6 days a week for 3 weeks relative to control; assay type: functional
In short: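 Nude mice given 1 × 10^7 Raji cells s.c. in serum-free medium plus basement membrane matrix. Randomized at 100–200 mm3 tumour volume (n = 6 per group). Oral dosing 6 days/week for 3 weeks. Vehicles: 30 mg/kg/d in 5% NMP/95% PEG400, 10 mg/kg/d in 30% PEG300/70% saline. Volume = ab²/2 every 3 days. TGI from treated vs control volume change, initial to final day.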

Sequence of Dihydroorotate dehydrogenase (quinone), mitochondrial (Q02127 whole entry): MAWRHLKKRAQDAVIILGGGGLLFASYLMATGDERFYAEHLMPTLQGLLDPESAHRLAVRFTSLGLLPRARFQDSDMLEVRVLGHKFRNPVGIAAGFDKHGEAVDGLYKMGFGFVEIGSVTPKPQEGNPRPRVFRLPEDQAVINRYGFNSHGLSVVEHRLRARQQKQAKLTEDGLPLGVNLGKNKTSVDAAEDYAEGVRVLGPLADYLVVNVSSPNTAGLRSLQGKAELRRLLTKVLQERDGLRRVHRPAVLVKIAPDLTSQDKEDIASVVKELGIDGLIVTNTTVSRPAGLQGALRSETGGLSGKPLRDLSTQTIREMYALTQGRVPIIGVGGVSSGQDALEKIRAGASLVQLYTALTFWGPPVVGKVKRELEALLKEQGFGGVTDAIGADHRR

Compound `COc1cccc(-c2c(F)cc(-n3nnc4c3C(=O)c3ccccc3C4=O)cc2F)c1` has a pIC50 (Raji [1]; Homo sapiens, Raji, 48 h) of 6.32, a pIC50 [2] of 8.05 and a solubility [3] of 21.4 µg/mL (≈ 51.3 µM). For the same compound, the Activity (Raji [4]) was 0.39%, the Activity (Raji [5]) was 0.5% and the Activity (Raji [6]) was 3.58%. It also gave a pIC50 (K562; Homo sapiens, K562, 48 h) of 6.47, a pIC50 (NAMALVA; Homo sapiens, NAMALVA, 48 h) of 5.98 and a pIC50 (HeLa; Homo sapiens, HeLa, 48 h) of less than 5.00. For the same compound, the Activity (Raji [7]) was 4.24%, the Activity (Raji [8]) was 91.11% and the inhibition (Raji [9]) was “inactive”. For the same compound, the pIC50 (HCT-116; Homo sapiens, HCT-116, 48 h) was 6.22, the Activity (Raji [10]) was 3.43% and the Activity (Raji [11]) was “Dose-dependent effect”. It also gave an Activity (Raji [12]) of 77.98%, an Activity (Raji [13]) of 90.1% and a pIC50 (MCF7; Homo sapiens, MCF7, 48 h) of less than 5.00. The pIC50 (A-375; Homo sapiens, A-375, 48 h) was 7.40, the Activity (Raji [14]) was “Dose-dependent effect” and the Activity (Raji [15]) was 0.36%. It also gave an Activity (Raji [16]) of 91.81% and a pIC50 (A549; Homo sapiens, A549, 48 h) of 5.65.

For `Cc1c(-c2ccc(-c3ccccc3F)cc2)nc2ccc(F)cc2c1C(=O)O` [BREQUINAR], the pIC50 (Raji [1]; raji) was 5.64, the Activity [17] was “Toxic” and the Activity [18] was “Toxic”. For the same compound, the solubility [3] was 75.2 µg/mL (≈ 200 µM), the degraded at 24 h, 0.01 mg/ml [19] was 75.4% and the Activity (Raji [4]) was 0.41%. For the same compound, the Activity (Raji [5]) was 0.27%, the Activity (Raji [6]) was 2.42% and the pIC50 (K562; k562) was 6.27. It also gave a pIC50 (NAMALVA; namalva) of less than 5.00, a pIC50 (HeLa; hela) of less than 5.00 and an Activity (Raji [7]) of 2.48%. For the same compound, the Activity (Raji [8]) was 91.85%, the pIC50 (HCT-116; hct-116) was 5.39 and the Activity (Raji [10]) was 3.56%. It also gave a degraded at 24 h, 0.01 mg/ml [20] of 6.3 to 12.1%, an Activity (Raji [13]) of 92.06% and a TGI (Raji [21]) of 74%. The pIC50 (MCF7; mcf7) was less than 5.00, the pIC50 (A-375; a-375) was 6.23 and the Activity (Raji [15]) was 0.27%. It also gave an Activity (Raji [16]) of 93.68% and a pIC50 (A549; a549) of 5.39.
